Assay results published in ChEMBL document CHEMBL1137333, “Synthesis, radiosynthesis, and biological evaluation of carbon-11 labeled 2beta-carbomethoxy-3beta-(3'-((Z)-2-haloethenyl)phenyl)nortropanes: candidate radioligands for in vivo imaging of the serotonin transporter with positron emission tomography” (J Med Chem, 2006).

Legend:
Cynomolgus monkey [1] = experiment: Ratio of uptake in medulla to cerebellum of anesthetized cynomolgus monkey after 105 mins; assay type: ADME, organism-based; conditions: in vivo, 1.75 h
In short: (§1)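 Baseline microPET (Concorde P4) in anesthetized cynomolgus monkey after injection of the [11C]-labelled tracer. Regional time-activity curves were taken, and each region's uptake was divided by cerebellum uptake (low-SERT reference) at 65, 85 and 105 min postinjection.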

Cynomolgus monkey [2] = experiment: Uptake in anesthetized cynomolgus monkey cerebellum after 1.5 mins; assay type: ADME, organism-based; conditions: in vivo, 0.025 h
In short: (§2)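 Baseline microPET (Concorde P4) regional brain time-activity curves in anesthetized cynomolgus monkey following injection of the [11C]-labelled tracer, with radioactivity followed over the scan.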

Cynomolgus monkey [3] = experiment: Uptake in anesthetized cynomolgus monkey midbrain after 6.5 mins; assay type: ADME, organism-based; conditions: in vivo
In short: (§3)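 Baseline microPET scan (P4 scanner) of anesthetized cynomolgus monkeys after injection of the carbon-11 labelled nortropane tracer. Two baseline studies were run per tracer. Radioactivity was followed over time in regional brain time-activity curves.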

Cynomolgus monkey [4] = experiment: Uptake in anesthetized cynomolgus monkey medulla after 27.5 mins; assay type: ADME, organism-based, Medulla of organ; conditions: in vivo; in short: as §3
Cynomolgus monkey [5] = experiment: Uptake in anesthetized cynomolgus monkey medulla after 2.5 mins; assay type: ADME, organism-based, Medulla of organ; conditions: in vivo; in short: as §3
Cynomolgus monkey [6] = experiment: Uptake in anesthetized cynomolgus monkey putamen after 35.0 mins; assay type: ADME, organism-based; conditions: in vivo
In short: (§4)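 Baseline microPET (Concorde P4) scan in anesthetized cynomolgus monkeys after injection of the carbon-11 labeled tracer, with no chase drug. Regional brain time-activity curves were followed over the scan. Tracer radiochemical purity and specific activity were determined by analytical HPLC at the time of injection.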

Cynomolgus monkey [7] = experiment: Uptake in anesthetized cynomolgus monkey midbrain after 0.5 mins; assay type: ADME, organism-based; conditions: in vivo; in short: as §3
Cynomolgus monkey [8] = experiment: Uptake in anesthetized cynomolgus monkey pons after 18.5 mins; assay type: ADME, organism-based; conditions: in vivo; in short: as §4
Cynomolgus monkey [9] = experiment: Uptake in anesthetized cynomolgus monkey putamen after 15.5 mins; assay type: ADME, organism-based; conditions: in vivo; in short: as §4
Cynomolgus monkey [10] = experiment: Uptake in anesthetized cynomolgus monkey caudate after 115.0 mins; assay type: ADME, organism-based, Caudate nucleus; conditions: in vivo; in short: as §2
Cynomolgus monkey [11] = experiment: Ratio of uptake in occipital to cerebellum of anesthetized cynomolgus monkey after 65 mins; assay type: ADME, organism-based; conditions: in vivo; in short: as §1
Cynomolgus monkey [12] = experiment: Uptake in anesthetized cynomolgus monkey pons after 1.5 mins; assay type: ADME, organism-based, Macaca mulatta; conditions: rhesus monkey, in vivo, 0.025 h; in short: as §3
Cynomolgus monkey [13] = experiment: Uptake in anesthetized cynomolgus monkey medulla after 9.5 mins; assay type: ADME, organism-based, Medulla of organ; conditions: in vivo; in short: as §3
Cynomolgus monkey [14] = experiment: Uptake in anesthetized cynomolgus monkey frontal after 4.5 mins; assay type: ADME, organism-based, Frontal cortex; conditions: in vivo, 0.075 h; in short: as §3
Cynomolgus monkey [15] = experiment: Uptake in anesthetized cynomolgus monkey frontal after 27.5 mins; assay type: ADME, organism-based, Frontal cortex; conditions: in vivo; in short: as §3
Cynomolgus monkey [16] = experiment: Uptake in anesthetized cynomolgus monkey cerebellum after 35.0 mins; assay type: ADME, organism-based, Macaca mulatta; conditions: rhesus monkey, in vivo; in short: as §2
Cynomolgus monkey [17] = experiment: Uptake in anesthetized cynomolgus monkey putamen after 75.0 mins; assay type: ADME, organism-based; conditions: in vivo, 1.25 h; in short: as §4
Cynomolgus monkey [18] = experiment: Uptake in anesthetized cynomolgus monkey pons after 95.0 mins; assay type: ADME, organism-based; conditions: in vivo; in short: as §4
Cynomolgus monkey [19] = experiment: Uptake in anesthetized cynomolgus monkey cerebellum after 2.5 mins; assay type: ADME, organism-based, Macaca mulatta; conditions: rhesus monkey, in vivo; in short: as §2
Cynomolgus monkey [20] = experiment: Ratio of uptake in pons to cerebellum of anesthetized cynomolgus monkey after 105 mins; assay type: ADME, organism-based; conditions: in vivo, 1.75 h; in short: as §1
Cynomolgus monkey [21] = experiment: Uptake in anesthetized cynomolgus monkey putamen after 2.5 mins; assay type: ADME, organism-based; conditions: in vivo; in short: as §4
Cynomolgus monkey [22] = experiment: Uptake in anesthetized cynomolgus monkey midbrain after 15.5 mins; assay type: ADME, organism-based; conditions: in vivo; in short: as §3
Cynomolgus monkey [23] = experiment: Uptake in anesthetized cynomolgus monkey medulla after 22.5 mins; assay type: ADME, organism-based, Medulla of organ; conditions: in vivo, 0.375 h; in short: as §3
Cynomolgus monkey [24] = experiment: Uptake in anesthetized cynomolgus monkey thalamus after 45.0 mins; assay type: ADME, organism-based; conditions: in vivo, 0.75 h; in short: as §4
Cynomolgus monkey [25] = experiment: Uptake in anesthetized cynomolgus monkey occipital after 0.5 mins; assay type: ADME, organism-based, Occipital cortex; conditions: in vivo; in short: as §3
Cynomolgus monkey [26] = experiment: Uptake in anesthetized cynomolgus monkey frontal after 35.0 mins; assay type: ADME, organism-based, Frontal cortex; conditions: in vivo; in short: as §3
Cynomolgus monkey [27] = experiment: Uptake in anesthetized cynomolgus monkey putamen after 27.5 mins; assay type: ADME, organism-based; conditions: in vivo; in short: as §4
Cynomolgus monkey [28] = experiment: Uptake in anesthetized cynomolgus monkey medulla after 0.5 mins; assay type: ADME, organism-based, Medulla of organ; conditions: in vivo; in short: as §3
Cynomolgus monkey [29] = experiment: Uptake in anesthetized cynomolgus monkey occipital after 2.5 mins; assay type: ADME, organism-based, Macaca mulatta, Occipital cortex; conditions: rhesus monkey, in vivo; in short: as §3
Cynomolgus monkey [30] = experiment: Uptake in anesthetized cynomolgus monkey medulla after 55.0 mins; assay type: ADME, organism-based, Medulla of organ; conditions: in vivo; in short: as §3
Cynomolgus monkey [31] = experiment: Uptake in anesthetized cynomolgus monkey frontal after 9.5 mins; assay type: ADME, organism-based, Frontal cortex; conditions: in vivo; in short: as §3
Cynomolgus monkey [32] = experiment: Uptake in anesthetized cynomolgus monkey thalamus after 9.5 mins; assay type: ADME, organism-based; conditions: in vivo; in short: as §4
Cynomolgus monkey [33] = experiment: Uptake in anesthetized cynomolgus monkey thalamus after 105.0 mins; assay type: ADME, organism-based; conditions: in vivo, 1.75 h; in short: as §4
Cynomolgus monkey [34] = experiment: Ratio of uptake in putamen to cerebellum of anesthetized cynomolgus monkey after 85 mins; assay type: ADME, organism-based; conditions: in vivo; in short: as §1
Cynomolgus monkey [35] = experiment: Uptake in anesthetized cynomolgus monkey cerebellum after 18.5 mins; assay type: ADME, organism-based, Macaca mulatta; conditions: rhesus monkey, in vivo; in short: as §2

Question: With `[11CH3]OC(=O)[C@@H]1C2CCC(C[C@@H]1c1cccc(/C=C/I)c1)N2` (stereo not given in full) as the compound, how does the Ratio (Cynomolgus monkey [1]) read?
Answer: Its Ratio is 2.1.

Question: And the Drug uptake (Cynomolgus monkey [2])?
Answer: Its Drug uptake is 0.38.

Question: What about the Drug uptake (Cynomolgus monkey [3]) of the same compound?
Answer: Its Drug uptake is 4.97.

Question: What about the Drug uptake (Cynomolgus monkey [4]) of the same compound?
Answer: The Drug uptake was 7.04.

Question: What about the Drug uptake (Cynomolgus monkey [5]) of the same compound?
Answer: Its Drug uptake is 1.4.

Question: What about the Drug uptake (Cynomolgus monkey [6]) of the same compound?
Answer: The Drug uptake was 7.2.

Question: What about the Drug uptake (Cynomolgus monkey [7]) of the same compound?
Answer: Its Drug uptake is 0.01.

Question: What about the Drug uptake (Cynomolgus monkey [8]) of the same compound?
Answer: The Drug uptake was 5.52.

Question: And the Drug uptake (Cynomolgus monkey [9])?
Answer: The Drug uptake was 6.17.

Question: What about the Drug uptake (Cynomolgus monkey [10]) of the same compound?
Answer: The Drug uptake was 4.84.

Question: And the Ratio (Cynomolgus monkey [11])?
Answer: Its Ratio is 0.9.

Question: What about the Drug uptake (Cynomolgus monkey [12]) of the same compound?
Answer: Its Drug uptake is 0.29.

Question: What about the Drug uptake (Cynomolgus monkey [13]) of the same compound?
Answer: The Drug uptake was 6.22.

Question: And the Drug uptake (Cynomolgus monkey [14])?
Answer: Its Drug uptake is 1.91.

Question: And the Drug uptake (Cynomolgus monkey [15])?
Answer: Its Drug uptake is 4.09.

Question: And the Drug uptake (Cynomolgus monkey [16])?
Answer: Its Drug uptake is 5.42.

Question: What about the Drug uptake (Cynomolgus monkey [17]) of the same compound?
Answer: Its Drug uptake is 6.92.

Question: What about the Drug uptake (Cynomolgus monkey [18]) of the same compound?
Answer: Its Drug uptake is 5.84.

Question: What about the Drug uptake (Cynomolgus monkey [19]) of the same compound?
Answer: Its Drug uptake is 1.2.

Question: And the Ratio (Cynomolgus monkey [20])?
Answer: The Ratio was 1.8.

Question: What about the Drug uptake (Cynomolgus monkey [21]) of the same compound?
Answer: Its Drug uptake is 1.14.

Question: And the Drug uptake (Cynomolgus monkey [22])?
Answer: Its Drug uptake is 6.42.

Question: What about the Drug uptake (Cynomolgus monkey [23]) of the same compound?
Answer: The Drug uptake was 6.95.

Question: And the Drug uptake (Cynomolgus monkey [24])?
Answer: Its Drug uptake is 7.14.

Question: And the Drug uptake (Cynomolgus monkey [25])?
Answer: Its Drug uptake is 0.01.

Question: What about the Drug uptake (Cynomolgus monkey [26]) of the same compound?
Answer: Its Drug uptake is 4.13.

Question: What about the Drug uptake (Cynomolgus monkey [27]) of the same compound?
Answer: Its Drug uptake is 6.94.

Question: And the Drug uptake (Cynomolgus monkey [28])?
Answer: The Drug uptake was 0.02.

Question: What about the Drug uptake (Cynomolgus monkey [29]) of the same compound?
Answer: Its Drug uptake is 0.85.

Question: What about the Drug uptake (Cynomolgus monkey [30]) of the same compound?
Answer: Its Drug uptake is 7.26.

Question: And the Drug uptake (Cynomolgus monkey [31])?
Answer: Its Drug uptake is 3.33.

Question: What about the Drug uptake (Cynomolgus monkey [32]) of the same compound?
Answer: The Drug uptake was 5.29.

Question: And the Drug uptake (Cynomolgus monkey [33])?
Answer: The Drug uptake was 6.3.

Question: What about the Ratio (Cynomolgus monkey [34]) of the same compound?
Answer: The Ratio was 1.8.

Question: And the Drug uptake (Cynomolgus monkey [35])?
Answer: The Drug uptake was 5.74.
